G6PDH counter = inhibits Leuconostoc G6PDH, flagging false hits in G6PDH-based assays | inhibition, % at 5 µM | actives 0.12% (n = 200,000) | Purified L. mesenteroides G6PDH, diaphorase/resazurin coupled fluorescence, 45 min
Diaphorase act = counter-screen for diaphorase-based assays: diaphorase activators and chemical reducers; Diaphorase/resazurin coupled assay, resorufin fluorescence, 16 min; stronger effect = higher value; 1 = vehicle wells, 0 = NADH-free wells; activation factor at 20 µM; actives 0.005% (n = 190,000); AID 1229;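 active = diaphorase activity raised at least twofold by the compound at 20 µM; inactive = activation factor below 2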
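Material: Purified diaphorase enzyme from Clostridium kluyveri | Buffer or medium: 50 mM HEPES pH 7.4 with 4.542 mM MgCl2, 0.005% Tween 20 | Times: 16 min enzyme reaction, ambient temperature | Signal: Red resorufin fluorescence at 544/590 nm excitation/emission | Measure: Increased resorufin signal from activators or reducing compounds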
WT yeast gro inh = growth inhibition of WT yeast, mitochondrial fusion screen; actives 2.1% (n = 190,000); AID 1362; mitochondrial fusion phenotypic screen, WT strain; inhibition, % at 10 µM; in the data active = inhibition above about 58%; tested in S. cerevisiae
L major viab = reduces viability of Leishmania major promastigotes. actives 9% (n = 200,000). AID 1063. inhibition, % at 10 µM. resazurin fluorescence viability;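 also: promastigotes grown with compound for 44 hours at 28 °C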
Diaphorase inh = diaphorase inhibition or chemical oxidation counter-screen; diaphorase resazurin-to-resorufin fluorescence, NADH, 16 min; bacterial (C. kluyveri) enzyme, not human; inhibition, % at 20 µM; actives 0.69% (n = 190,000);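 active = primary screen inhibition at 20 µM above a set limit, cut at about 50% in these data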;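 also: plate controls were DMSO with full reaction for no effect and wells lacking NADH for full effect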
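Assay system – diaphorase enzyme from Clostridium kluyveri · Amount – diaphorase 0.14 U/mL (working solution) · Times – reaction incubation of 16 min at room temperature · Controls – No-NADH positive control and DMSO neutral control · Signal – resorufin fluorescence 544/590 nm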
Starred values were filed as active, the others as inactive. A selection: hits, their analogues and other compounds. The true share with any hit is near 11%. Rule as the data show it, unless noted: active = inhibition above about 50%; inactive = the rest.

How did C/C(=N\NC(=S)Nc1cccc(C)c1)c1ccccc1 do in these assays?
G6PDH counter: -8; Diaphorase act: 0.8; WT yeast gro inh: -3; L major viab: -4; Diaphorase inh: 15

How did NC(=O)c1c(NC(=O)CSc2nnc(-c3ccco3)n2-c2ccccc2)sc2c1CCC2 do in these assays?
G6PDH counter: 9; Diaphorase act: 0.5; WT yeast gro inh: 0; L major viab: 5; Diaphorase inh: 53*

What do the screens show for `Cc1cc(C)cc(NC(=S)N(CCN(C)C)Cc2cccs2)c1`?
G6PDH counter: 4; Diaphorase act: 1.1; WT yeast gro inh: 1; L major viab: 20; Diaphorase inh: -9

How did O=C(Nc1cccc([N+](=O)[O-])c1)c1ccc(N2CCCC2=O)cc1 do in these assays?
G6PDH counter: -5; Diaphorase act: 1; WT yeast gro inh: -18; L major viab: -4; Diaphorase inh: 1

Results for CC(Oc1ccc(Cl)cc1Cl)C(=O)Nc1ccncc1 (centres undefined) ?
G6PDH counter: 1; Diaphorase act: 0.9; WT yeast gro inh: 29; L major viab: 3; Diaphorase inh: 13

How did COc1cc(OC)cc(C(=O)N2c3ccc(F)cc3CCC2C)c1 (centres undefined) do in these assays?
G6PDH counter: -2; Diaphorase act: 0.8; WT yeast gro inh: 4; L major viab: 7; Diaphorase inh: 24

What do the screens show for `CC(C)(C)NC(=O)C(c1ccco1)N(C(=O)Cn1nnc(-c2ccc(F)cc2)n1)c1ccccc1F` (centres undefined)?
G6PDH counter: -8; Diaphorase act: 0.6; WT yeast gro inh: 63*; L major viab: 35; Diaphorase inh: 36

Results for CCOc1ccc(NC(=O)C(c2ccccn2)N(C(=O)CCl)c2ccc(OCC)cc2)cc1 (centres undefined) ?
G6PDH counter: 8; Diaphorase act: 0.5; WT yeast gro inh: -12; L major viab: 14; Diaphorase inh: 54*

How did CSCCCNC(=O)c1ccc(OC2CCN(CCc3ccccc3)CC2)cc1 do in these assays?
G6PDH counter: 11; Diaphorase act: 0.8; WT yeast gro inh: 7; L major viab: 75*; Diaphorase inh: 23

What do the screens show for `Cc1ccc(NC(=O)Cn2cc(S(=O)(=O)c3ccccc3)c(=O)c3cc(F)ccc32)cc1`?
G6PDH counter: 12; Diaphorase act: 0.9; WT yeast gro inh: -9; L major viab: -7; Diaphorase inh: 8

What do the screens show for `COc1ccc2[nH]c3c(NCc4ccco4)ncnc3c2c1`?
G6PDH counter: -2; Diaphorase act: 0.8; WT yeast gro inh: 37; L major viab: 51*; Diaphorase inh: 21

Results for CC(C(=O)NC1CCCC1)N(C(=O)c1ccc(-c2ccccc2)[nH]1)c1ccccc1F (centres undefined) ?
G6PDH counter: 8; Diaphorase act: 0.8; WT yeast gro inh: 32; L major viab: 18; Diaphorase inh: 20

How did COc1ccccc1NC(=S)N1CCC(NC(=O)NC23CC4CC(CC(C4)C2)C3)CC1 do in these assays?
G6PDH counter: 3; Diaphorase act: 0.9; WT yeast gro inh: -4; L major viab: 97*; Diaphorase inh: 12

How did COc1cnc(-c2ccccn2)nc1Oc1cccc(Cl)c1 do in these assays?
G6PDH counter: 18; Diaphorase act: 1; WT yeast gro inh: 14; L major viab: 100*; Diaphorase inh: -2

Results for CN(C(=O)CSCC(=O)O)C1CCCCC1 ?
G6PDH counter: 15; Diaphorase act: 0.9; WT yeast gro inh: 16; L major viab: -4; Diaphorase inh: 9

What do the screens show for `O=C(c1ccc(COCC(F)(F)F)o1)N1CCCC1`?
G6PDH counter: 10; Diaphorase act: 0.8; WT yeast gro inh: 5; L major viab: -3; Diaphorase inh: 16

Results for COc1ccc(-c2[nH]ncc2/C=C(/C#N)C(=O)NC2CCCCC2)cc1 ?
G6PDH counter: 5; Diaphorase act: 0.9; WT yeast gro inh: 5; L major viab: 66*; Diaphorase inh: 15

Results for Cc1ccc(C(C(=O)NC(C)(C)C)N(Cc2cccs2)C(=O)c2ccc3c(c2)OCCO3)cc1 (centres undefined) ?
G6PDH counter: -12; Diaphorase act: 0.8; WT yeast gro inh: 72*; L major viab: 22; Diaphorase inh: 16

Results for COc1ccc(CNc2nc(-c3cccnc3)nn2S(C)(=O)=O)cc1 ?
G6PDH counter: -2; Diaphorase act: 1; WT yeast gro inh: -3; L major viab: 10; Diaphorase inh: -1

What do the screens show for `N#CC1=C(N)NC(SCc2ccc(Br)cc2)=C(C#N)C12CCCCC2`?
G6PDH counter: -4; Diaphorase act: 0.8; WT yeast gro inh: 67*; L major viab: 98*; Diaphorase inh: 22

How did CCOC(=O)c1c(NC(=O)CSc2nnc(C)s2)sc2c1CCC(C)C2 (centres undefined) do in these assays?
G6PDH counter: 2; Diaphorase act: 0.8; WT yeast gro inh: -8; L major viab: 11; Diaphorase inh: 18

What do the screens show for `CC(=O)c1c(C)[nH]c(C(=O)Nc2nc(-c3ccc(Cl)cc3)cs2)c1C`?
G6PDH counter: 0; Diaphorase act: 0.9; WT yeast gro inh: 86*; L major viab: 11; Diaphorase inh: 10

Results for O=C(C1CCN(S(=O)(=O)c2cccc3cccnc23)CC1)N1CCN(c2ccc(Cl)cc2)CC1 ?
G6PDH counter: 4; Diaphorase act: 0.6; WT yeast gro inh: 22; L major viab: 52*; Diaphorase inh: 40

What do the screens show for `CC1C/C(=C/c2cccn2C)C(=O)/C(=C/c2cccn2C)C1` (centres undefined)?
G6PDH counter: 10; Diaphorase act: 0.9; WT yeast gro inh: 1; L major viab: 86*; Diaphorase inh: 6

Results for CC1(C)C(=O)OC(c2cccs2)C(C)(C)C1=O (centres undefined) ?
G6PDH counter: 10; Diaphorase act: 0.9; WT yeast gro inh: 6; L major viab: -6; Diaphorase inh: 13

How did O=C(CSc1ccc(-c2ccco2)nn1)c1cccc([N+](=O)[O-])c1 do in these assays?
G6PDH counter: 5; Diaphorase act: 0.4; WT yeast gro inh: 3; L major viab: 43; Diaphorase inh: 63*

What do the screens show for `COc1cc(S(=O)(=O)Nc2ccc(C)cc2)ccc1NC(=O)c1ccncc1`?
G6PDH counter: -6; Diaphorase act: 1; WT yeast gro inh: 5; L major viab: 23; Diaphorase inh: 2

What do the screens show for `O=S(=O)(c1ccc(NC(=S)Nc2ccccc2)cc1)N1CCOCC1`?
G6PDH counter: 5; Diaphorase act: 1; WT yeast gro inh: -2; L major viab: 1; Diaphorase inh: -1

What do the screens show for `Cc1ccc(NC(=O)C2C3CCCC2C3c2ccccc2)cc1` (centres undefined)?
G6PDH counter: 10; Diaphorase act: 1; WT yeast gro inh: -2; L major viab: 35; Diaphorase inh: -1

What do the screens show for `CC(=O)c1ccc(NC(=O)/C(=C\c2cccs2)NC(=O)c2ccco2)cc1`?
G6PDH counter: 0; Diaphorase act: 0.9; WT yeast gro inh: -5; L major viab: -6; Diaphorase inh: 11

What do the screens show for `O=C(CSc1nnc(CNC(=O)c2cccs2)o1)Nc1cccc(C(F)(F)F)c1`?
G6PDH counter: 3; Diaphorase act: 0.9; WT yeast gro inh: -7; L major viab: -5; Diaphorase inh: 14

Screening data: PubChem, several laboratories
